Lung fibro prol: blocks proliferation of human lung fibroblasts | LL 47 human lung fibroblast viability, ATP luminescence; stronger effect = lower value | viability, % at 10 µM | actives 1.1% (n = 85,000) | AID 719;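 active = viability at or below 50% in the single dose screen; inactive = viability above 50%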;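 note: compound exposure lasted 72 h before the ATP readout; 100% = median luminescence of untreated cell-only wells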
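Benchmarks: Cell-only wells, no compound | Test system: LL 47 human lung fibroblasts, passage 12 or lower | Input: 1,150 cells/well | Measured by: CellTiter-Glo luminescence measuring cellular ATP | Medium: IMEM, 15% FBS supplement | Schedule: Overnight attachment after seeding, then 72 h compound exposure at 37 °C | Doses: Compound addition at 0.1% DMSO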
HCT116 bCat-KO: beta-catenin-lacking colon tumor cell growth suppression | HCT116 beta-catenin knockout viability, CellTiter-Glo, 60 h; stronger effect = lower value | viability, % at 10 µM | actives 1.5% (n = 140,000);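 active = viability at or under a set limit, the compound median less 4 SD, cut at about 6% in these data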;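 note: 0% = Hyamine 1622 control at 20 µM and 100% = untreated cell control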
PTEN del growth: growth suppressors of cells with PTEN tumor suppressor deletion | AID 827 | viability, % at 10 µM | actives 1.2% (n = 140,000) | HCT116 PTEN-null viability, CellTiter-Glo, 60 h; stronger effect = lower value;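 active = viability at or below a set limit, 4 SD under the median of all tested compounds, cut at about 3.7% in these data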;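 note: PTEN knockout HCT116 line with beta catenin targeted HCT116 as companion control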
HUVEC prolif 384: inhibitors of human endothelial cell proliferation. actives 1.1% (n = 86,000). AID 648. viability, % at 10 µM (by protocol). HUVEC proliferation, CellTiter-Glo luminescence, 72 h; stronger effect = lower value;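 active = viability at or below 30%; inactive = viability above 30%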;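 note: 100% = median luminescence of DMSO-only cell control wells on each plate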
H69AR inhibit: growth inhibitors of human H69AR lung tumor cells. viability, % at 10 µM. actives 6% (n = 85,000). H69AR lung tumor viability, ATP luminescence, 72 h; stronger effect = lower value. AID 598;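 active = viability at or below 40%; inactive = viability above 40%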;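 note: multidrug resistant small cell line overexpressing MRP-1 efflux transporter; 100% = mean luminescence of untreated control wells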
* hit, by the source's call; · = no result given. The full list was thinned out, with hits kept by preference.

SMILES | Lung fibro prol | HCT116 bCat-KO | PTEN del growth | HUVEC prolif 384 | H69AR inhibit
Cc1ccc(NC(=O)c2c(O)c3ccccc3n(C)c2=O)nc1 | 31* | 77 | 60 | 126 | 13*
CCOC(=O)CC(=O)CSc1nc2ccccc2c(=O)n1-c1ccc(C(=O)NCCOC)cc1 | 108 | 92 | 92 | 91 | 93
CN(c1ccccc1)S(=O)(=O)c1ccc(C(=O)Nc2nnc(-c3ccc(F)cc3)o2)cc1 | 71 | 17 | 12 | 2.0* | 34*
CC1=C(C(=O)Nc2ccccc2)C(c2ccc(C)o2)n2c(s/c(=C/c3ccccc3)c2=O)=N1 (configuration not stated) | 91 | 64 | 60 | 79 | 23*
COCCOC(=O)c1c(C)oc2ccc(O)c(CN3CCC(C)CC3)c12 | 95 | 79 | 73 | 92 | 87
Cc1nc2ccccc2n1CCc1nc2c3ccccc3nc(SCC#N)n2n1 | 77 | 82 | 76 | 28* | 22*
CN(c1ccc(C(=O)N2CCOCC2)cc1[N+](=O)[O-])C1CCCCC1 | · | 78 | 75 | · | ·
Cn1c(-c2ccc3ccccc3n2)nc2cnccc21 | 87 | 66 | 57 | 29* | 74
Cc1cccc(-n2ncc3c(N4CCCc5ccccc54)ncnc32)c1 | 94 | 75 | 58 | 87 | 35*
COc1ccc(CCn2c(C)cc(C(=O)CSc3nnnn3-c3ccccc3)c2C)cc1OC | 70 | 59 | 74 | 69 | 48
Cc1[nH]n(-c2ccc([N+](=O)[O-])cc2)c(=O)c1C=NCCc1c[nH]c2ccccc12 | · | 16 | 10 | · | ·
O=S1(=O)Nc2c(ccc3cccnc23)-c2ccccc21 | · | 4.7* | 2.3* | · | ·
CCOc1cc(C(=O)CSc2nnc(CNc3ccc(Cl)cc3)o2)ccc1NC(=O)CC | 64 | 81 | 44 | 1.7* | 0.2*
CCOC(=O)c1c(-c2ccccc2)oc2ccc(O)c(CN(C)C)c12 | 73 | 37 | 39 | 55 | 10*
CCCn1c(N2CCC(Cc3ccccc3)CC2)nc2c1c(=O)[nH]c(=O)n2C | 90 | 66 | 61 | 77 | 41
COc1ccc(Nc2ncc3c(n2)CC(c2ccccc2)CC3=O)cc1 (configuration not stated) | 102 | 75 | 88 | 109 | 61
Cc1[nH]nc(-c2ccc(O)cc2O)c1Oc1ccccc1 | 85 | 74 | 72 | 81 | 36*
O=S1(=O)C=CC(Sc2nc3ccccc3[nH]2)C1 (configuration not stated) | 102 | 107 | 102 | 102 | 20*
Clc1ccc(-n2ncc3c(NCc4cccs4)ncnc32)cc1 | 34* | 79 | 83 | 87 | 41
Cc1ccc2c(c1)c1ncnc(N3CCOCC3)c1n2C | 93 | 62 | 66 | 85 | 46
CC(=O)c1oc2ccccc2c1NC(=O)CCCN1C(=O)c2ccccc2C1=O | 106 | 102 | 98 | 95 | 79
COc1ccc(OCc2cccc(C(=O)Nc3ccc(CN4CCCCC4)cc3)c2)cc1 | · | 10 | 7 | · | ·
CCOc1ccc2ccccc2c1/C=N/NC(=O)CC1(C)OCCCO1 | · | 95 | 109 | · | ·
COc1ccc(C(C(=O)NC2CCCCC2)N(C(=O)CCl)c2ccc(OC)cc2)cc1 (configuration not stated) | · | 1.4* | 0.8* | · | ·
O=C(Nc1ccccc1)Nc1nnc(CSCc2ccccc2Cl)s1 | · | 37 | 38 | · | ·
SMILES | Lung fibro prol | HCT116 bCat-KO | PTEN del growth | HUVEC prolif 384 | H69AR inhibit
Cc1cc(Br)ccc1NCc1ccccn1 | · | 82 | 91 | · | ·
CCc1nnc(NC(=O)c2ccc(S(=O)(=O)N(CC)CC)cc2)s1 | 100 | 90 | 83 | 93 | 100
COCCN1Cc2cccc(C(=O)Nc3ccc(S(=O)(=O)N4CCCCCC4)cc3)c2C1=O | 79 | · | · | 47 | 25*
O=C(Cc1sc(-c2ccccc2Cl)nc1-c1ccccc1)Nc1ccccc1 | 23* | 69 | 76 | 66 | 45
CC1=NN(C(C#N)c2cccc([N+](=O)[O-])c2)C(C)(C)C1 (configuration not stated) | · | 101 | 105 | · | ·
COCCCn1c(SCC(=O)Nc2ccc(C(=O)OC)cc2)nc2ccccc2c1=O | 102 | 87 | 92 | 109 | 92
Cc1nc(N2CCN(Cc3ccc4c(c3)OCO4)CC2)c2oc3ccccc3c2n1 | 69 | · | · | 77 | 23*
COc1ccc(-c2c(C#N)c(SCC(=O)c3cc4ccccc4oc3=O)nc(C)c2C(=O)Nc2ccccc2)cc1 | · | 3.2* | 4 | · | ·
CSCCOC(=O)C1=C(C)Nc2ccc(C)cc2S1 | 90 | 94 | 99 | 81 | 28*
CCc1ccc2oc(-c3cc(N)cc(C)c3O)nc2c1 | 82 | 64 | 73 | 81 | 23*
Cc1cc(OC(C)C(=O)N/N=C/CC(C)c2ccccc2)ccc1Cl (configuration not stated) | · | 106 | 106 | · | ·
COc1cc2[nH]c3c(N4CCN(c5ccc(Cl)cc5)CC4)ncnc3c2cc1OC | 77 | 59 | 68 | 50 | 6.9*
CCOC(=O)c1c(C)oc2c1cc(O)c1ccccc12 | 101 | 90 | 85 | 91 | 62
CCN(CC)S(=O)(=O)c1ccc(-c2nnc(SCC(=O)Nc3ccc4c(c3)OCO4)o2)cc1 | 96 | 98 | 105 | 64 | 32*
CC(C)c1ccc(-c2c(C#N)c(N)nc(SCC(=O)N3CCCCCC3)c2C#N)cc1 | 84 | 82 | 99 | 79 | 60
S=C(c1ccc(-c2cc(Cl)ccc2Cl)o1)N1CCOCC1 | 86 | 79 | 73 | 81 | 92
O=C(Oc1c(CN2CCOCC2)cc(Cl)c2cccnc12)c1ccc(F)cc1 | 4.5* | 5.0* | 1.9* | 77 | 88
CCNS(=O)(=O)c1cccc(C(=O)c2c(C)cc3ccccn23)c1 | · | 95 | 97 | · | ·
O=C(CSc1nnc(Cc2cccs2)n1-c1ccc(Cl)cc1)NCc1ccc2c(c1)OCO2 | 99 | 91 | 98 | 96 | 94
COc1ccc(N(CC(=O)Nc2cc(Cl)ccc2OC)S(=O)(=O)c2c(C)noc2C)cc1 | 48* | 16 | 16 | 42 | 24*
CCOC(=O)c1sc(NC(=O)CSc2nnnn2-c2ccccc2)nc1C | 99 | 99 | 101 | 82 | 72
CCOc1cc(CNC(C)C)c(Cl)cc1OCC(=O)NCCc1ccccc1 | · | 85 | 73 | · | ·
CC(C)C(=O)Nc1ccnc(-c2cccnc2)n1 | · | 97 | 96 | · | ·
COc1cc(NC(=O)c2ccco2)c(C(=O)OCC(=O)c2c[nH]c3ccccc23)cc1OC | · | 61 | 66 | · | ·
O=C(Nc1ccc(CN2CCOCC2)cc1)c1ccc(-c2cc(Cl)ccc2Cl)o1 | 93 | 27 | 30 | 40 | 21*
SMILES | Lung fibro prol | HCT116 bCat-KO | PTEN del growth | HUVEC prolif 384 | H69AR inhibit
CCOC(=O)SC1=N/C(=C\c2ccc(N(C)C)cc2)C(=O)S1 | 108 | 91 | 90 | 87 | 27*
CN(C)CCCNS(=O)(=O)c1ccc(N2CCC(c3ccc(Cl)cc3)=N2)cc1 | 1.6* | 1.2* | 1.1* | 3.2* | 0.5*
CCOC(=O)c1ccc2c(c1)nc(SCC(=O)c1cc3ccccc3o1)n2CC | 91 | 76 | 74 | 90 | 59
Cc1oc2c(c1C(=O)c1ccc(Cl)cc1)C(=O)C(=O)c1ccccc1-2 | · | 0.9* | 0.9* | · | ·
N#Cc1c(N)nc2c(c1-c1ccc3c(c1)OCO3)CCc1ccccc1-2 | · | 57 | 60 | · | ·
C/C(CC(=O)Nc1ccc2c(c1)OCO2)=N\NC(=O)C(c1ccccc1)c1ccccc1 | · | 99 | 91 | · | ·
CCCCNC(=O)c1sc2nc(C)cc(COC)c2c1-n1cccc1 | 101 | 85 | 88 | 99 | 35*

Screens: PubChem BioAssay, SRMLSC
